Test results published in ChEMBL document CHEMBL1240446, “Synthesis and biological activities of novel amine-derived bis-azoles as potential antibacterial and antifungal agents” (2010).
Values after ≈ are worked out from the molar mass of the structure shown.

Experiments:
Format in all cases: functional
Escherichia coli = assay: Antibacterial activity against Escherichia coli ATCC 25922 after 24 hrs by micro-broth dilution method; conditions: ATCC 25922, 24 h
Outline: (§1)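 MIC by broth microdilution following NCCLS methods. Inoculum adjusted in sterile saline to 1×10^4–1×10^5 CFU. Compounds from DMSO stocks, two-fold serial dilutions in Mueller-Hinton broth at 256 down to 0.25 µg/mL. Incubation 37 °C, 24 h. DMSO solvent control at matching dilutions. Growth read visually and spectrophotometrically. MIC is the lowest concentration arresting growth.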

Bacillus subtilis = assay: Antibacterial activity against Bacillus subtilis ATCC 21216 after 24 hrs by micro-broth dilution method; conditions: ATCC 21216, 24 h; outline: as §1
Pseudomonas aeruginosa = assay: Antibacterial activity against Pseudomonas aeruginosa ATCC 27853 after 24 hrs by micro-broth dilution method; conditions: ATCC 27853, 24 h; outline: as §1
Candida albicans = assay: Antifungal activity against Candida albicans ATCC 76615 after 24 hrs by micro-broth dilution method; conditions: ATCC 76615, 24 h
Outline: (§2)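 Broth microdilution per NCCLS. Spore suspension in sterile distilled water, taken from 1-day-old cultures on Sabouraud agar, final 1–5×10^3 spores/mL. Compounds diluted from stocks in RPMI 1640 to eleven concentrations, 0.25–256 µg/mL. Incubation 35 °C, 24 h. Growth scored visually and spectrophotometrically. MIC is the lowest concentration arresting fungal growth.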

Staphylococcus aureus [1] = assay: Antibacterial activity against Staphylococcus aureus ATCC 29213 after 24 hrs by micro-broth dilution method; conditions: ATCC 29213, 24 h
Outline: (§3)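 Broth microdilution per NCCLS in Mueller-Hinton broth. Inoculum adjusted in sterile saline to 1×10^4–1×10^5 CFU. Compounds taken from DMSO stocks and serially diluted two-fold to final 256–0.25 µg/mL (11 levels). Incubation 37 °C, 24 h, with a DMSO solvent control. Growth read visually and spectrophotometrically. MIC is the lowest concentration that arrests growth.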

Staphylococcus aureus [2] = assay: Antibacterial activity against methicillin-resistant Staphylococcus aureus N315 after 24 hrs by micro-broth dilution method; conditions: N315, 24 h; outline: as §3
Bacillus = assay: Antibacterial activity against Bacillus proteus ATCC 13315 after 24 hrs by micro-broth dilution method; conditions: ATCC 13315, 24 h; outline: as §1
Aspergillus fumigatus = assay: Antifungal activity against Aspergillus fumigatus ATCC 96918 after 24 hrs by micro-broth dilution method; conditions: ATCC 96918, 24 h; outline: as §2

| Structure (SMILES) | MIC (Escherichia coli) [µg/mL] | MIC (Bacillus subtilis) [µg/mL] | MIC (Pseudomonas aeruginosa) [µg/mL] | MIC (Candida albicans) [µg/mL] | MIC (Staphylococcus aureus [1]) [µg/mL] | MIC (Staphylococcus aureus [2]) [µg/mL] | MIC (Bacillus) [µg/mL] | MIC (Aspergillus fumigatus) [µg/mL] |
| --- | --- | --- | --- | --- | --- | --- | --- | --- |
| Clc1ccc(CN(CCn2cncn2)CCn2cncn2)c(Cl)c1.O=[N+]([O-])O | 64 | 128 | 16 | 0.25 | 32 | 256 | 8 | 128 |
| Cl.Fc1ccc(CN(CCn2ccnc2)CCn2ccnc2)c(F)c1 | 16 | 8 | 64 | 128 | 16 | 16 | 32 | > 256 |
| Clc1ccccc1CN(CCn1cncn1)CCn1cncn1 | 256 (≈ 772 µM) | > 256 | 128 (≈ 386 µM) | > 256 | > 256 | > 256 | > 256 | > 256 |
| Fc1ccc(CN(CCn2cncn2)CCn2cncn2)c(F)c1 | 64 (≈ 192 µM) | 64 (≈ 192 µM) | 8 (≈ 24 µM) | > 256 | 128 (≈ 384 µM) | > 256 | > 256 | > 256 |
| Fc1ccc(CN(CCn2cnc3ccccc32)CCn2cnc3ccccc32)c(F)c1.O=[N+]([O-])O | > 256 | > 256 | > 256 | > 256 | 128 | 256 | 128 | > 256 |
| Clc1ccc(CN(CCn2ccnc2)CCn2ccnc2)c(Cl)c1.O=[N+]([O-])O | 32 | 16 | 4 | 128 | 16 | 16 | 64 | > 256 |
| Fc1ccc(CN(CCn2ccnc2)CCn2ccnc2)c(F)c1.O=[N+]([O-])O | 32 | 16 | 64 | 128 | 32 | 32 | 64 | > 256 |
| Clc1ccc(CN(CCn2ccnc2)CCn2ccnc2)cc1Cl.O=[N+]([O-])O | 4 | 16 | 64 | > 256 | 16 | 16 | 32 | 64 |
| Clc1ccc(CN(CCn2cncn2)CCn2cncn2)cc1Cl | 32 (≈ 87.4 µM) | 32 (≈ 87.4 µM) | 64 (≈ 175 µM) | > 256 | 64 (≈ 175 µM) | 256 (≈ 699 µM) | 0.5 (≈ 1.37 µM) | > 256 |
| Clc1ccc(CN(CCn2cncn2)CCn2cncn2)cc1 | 256 (≈ 772 µM) | > 256 | 16 (≈ 48.2 µM) | > 256 | > 256 | > 256 | 128 (≈ 386 µM) | > 256 |
| OC(Cn1cncn1)(Cn1cncn1)c1ccc(F)cc1F [FLUCONAZOLE] |  |  |  | 0.5 (≈ 1.63 µM) |  |  |  | 256 (≈ 836 µM) |
| OCCN(CCO)Cc1ccc(Cl)c(Cl)c1 | 128 (≈ 485 µM) | 128 (≈ 485 µM) | > 256 | > 256 | 256 (≈ 969 µM) | > 256 | 128 (≈ 485 µM) | > 256 |
| Cl.Clc1ccc(CN(CCn2ccnc2)CCn2ccnc2)cc1Cl | 4 | 4 | 32 | > 256 | 4 | 8 | 16 | 32 |
| Clc1cccc(CN(CCn2ccnc2)CCn2ccnc2)c1 | 32 (≈ 97 µM) | 128 (≈ 388 µM) | 32 (≈ 97 µM) | > 256 | 64 (≈ 194 µM) | > 256 | 64 (≈ 194 µM) | > 256 |
| O=C(N[C@H](CO)[C@H](O)c1ccc([N+](=O)[O-])cc1)C(Cl)Cl [CHLORAMPHENICOL] | 8 (≈ 24.8 µM) | 8 (≈ 24.8 µM) | 64 (≈ 198 µM) |  | 8 (≈ 24.8 µM) | 16 (≈ 49.5 µM) | 8 (≈ 24.8 µM) |  |
| Clc1ccc(CN(CCn2cncn2)CCn2cncn2)cc1Cl.O=[N+]([O-])O | 32 | 16 | 64 | 256 | 16 | 64 | 0.25 | > 256 |
| Clc1ccc(CN(CCn2cncn2)CCn2cncn2)c(Cl)c1 | 64 (≈ 175 µM) | > 256 | 32 (≈ 87.4 µM) | 0.25 (≈ 0.683 µM) | 64 (≈ 175 µM) | 256 (≈ 699 µM) | 16 (≈ 43.7 µM) | > 256 |
| OCCN(CCO)Cc1cccc(Cl)c1 | > 256 | > 256 | > 256 | > 256 | > 256 | > 256 | > 256 | > 256 |

| Structure (SMILES) | MIC (Escherichia coli) [µg/mL] | MIC (Bacillus subtilis) [µg/mL] | MIC (Pseudomonas aeruginosa) [µg/mL] | MIC (Candida albicans) [µg/mL] | MIC (Staphylococcus aureus [1]) [µg/mL] | MIC (Staphylococcus aureus [2]) [µg/mL] | MIC (Bacillus) [µg/mL] | MIC (Aspergillus fumigatus) [µg/mL] |
| --- | --- | --- | --- | --- | --- | --- | --- | --- |
| OCCN(CCO)Cc1ccc(Cl)cc1 | 256 (≈ 1110 µM) | > 256 | 256 (≈ 1110 µM) | > 256 | > 256 | > 256 | 256 (≈ 1110 µM) | > 256 |
| Clc1cccc(CN(CCn2cncn2)CCn2cncn2)c1 | > 256 | > 256 | 16 (≈ 48.2 µM) | > 256 | 256 (≈ 772 µM) | 256 (≈ 772 µM) | 32 (≈ 96.4 µM) | > 256 |
| Clc1ccccc1CN(CCn1ccnc1)CCn1ccnc1 | 16 (≈ 48.5 µM) | > 256 | 256 (≈ 776 µM) | > 256 | 128 (≈ 388 µM) | 256 (≈ 776 µM) | > 256 | > 256 |
| Cl.Clc1ccc(CN(CCn2ccnc2)CCn2ccnc2)c(Cl)c1 | 16 | 8 | 4 | 64 | 4 | 8 | 32 | > 256 |
| Cl.Fc1ccc(CN(CCn2cncn2)CCn2cncn2)c(F)c1 | 64 | 32 | 8 | 32 | 64 | > 256 | 256 | 256 |
| Cl.Clc1ccc(CN(CCn2cncn2)CCn2cncn2)cc1Cl | 32 | 16 | 32 | 128 | 32 | 32 | 0.25 | 256 |
| CCn1cc(C(=O)O)c(=O)c2cc(F)c(N3CCNCC3)cc21 [NORFLOXACIN] | 0.5 (≈ 1.57 µM) | 1 (≈ 3.13 µM) | 2 (≈ 6.26 µM) |  | 0.25 (≈ 0.783 µM) | 0.25 (≈ 0.783 µM) | 1 (≈ 3.13 µM) |  |
| Clc1ccc(CN(CCn2ccnc2)CCn2ccnc2)c(Cl)c1 | 16 (≈ 43.9 µM) | 32 (≈ 87.8 µM) | 4 (≈ 11 µM) | 128 (≈ 351 µM) | 8 (≈ 22 µM) | 16 (≈ 43.9 µM) | 32 (≈ 87.8 µM) | > 256 |
| OCCN(CCO)Cc1ccc(Cl)cc1Cl | 256 (≈ 969 µM) | 256 (≈ 969 µM) | 128 (≈ 485 µM) | 128 (≈ 485 µM) | 128 (≈ 485 µM) | 256 (≈ 969 µM) | 128 (≈ 485 µM) | 256 (≈ 969 µM) |
| Cl.Clc1ccc(CN(CCn2cncn2)CCn2cncn2)c(Cl)c1 | 32 | 128 | 16 | 0.25 | 16 | 128 | 4 | 128 |
| Clc1ccc(CN(CCn2ccnc2)CCn2ccnc2)cc1Cl | 16 (≈ 43.9 µM) | 16 (≈ 43.9 µM) | 64 (≈ 176 µM) | > 256 | 16 (≈ 43.9 µM) | 32 (≈ 87.8 µM) | 64 (≈ 176 µM) | 64 (≈ 176 µM) |
| OCCN(CCO)Cc1ccccc1Cl | > 256 | > 256 | > 256 | > 256 | > 256 | > 256 | 256 (≈ 1110 µM) | > 256 |
| Clc1ccc(CN(CCn2cnc3ccccc32)CCn2cnc3ccccc32)c(Cl)c1 | 128 (≈ 276 µM) | 32 (≈ 68.9 µM) | 32 (≈ 68.9 µM) | > 256 | 32 (≈ 68.9 µM) | 64 (≈ 138 µM) | 32 (≈ 68.9 µM) | > 256 |
| Cc1cc2ncn(CCN(CCn3cnc4cc(C)c(C)cc43)Cc3ccc(Cl)cc3Cl)c2cc1C | 16 (≈ 30.7 µM) | 64 (≈ 123 µM) | 128 (≈ 246 µM) | > 256 | 128 (≈ 246 µM) | > 256 | 32 (≈ 61.5 µM) | > 256 |
| Fc1ccc(CN(CCn2cnc3ccccc32)CCn2cnc3ccccc32)c(F)c1 | 128 (≈ 297 µM) | 64 (≈ 148 µM) | > 256 | > 256 | 64 (≈ 148 µM) | > 256 | 64 (≈ 148 µM) | > 256 |
| Clc1ccc(CN(CCn2ccnc2)CCn2ccnc2)cc1 | 32 (≈ 97 µM) | 64 (≈ 194 µM) | 64 (≈ 194 µM) | > 256 | 64 (≈ 194 µM) | 64 (≈ 194 µM) | 128 (≈ 388 µM) | > 256 |
| Cl.Fc1ccc(CN(CCn2cnc3ccccc32)CCn2cnc3ccccc32)c(F)c1 | > 256 | > 256 | > 256 | > 256 | 32 | 128 | 64 | > 256 |
